In ChEMBL document CHEMBL1153447, “Synthesis, cytotoxic and combined cDDP activity of new stable curcumin derivatives” (Bioorg Med Chem, 2009):

Assays:
[1] = Cytotoxicity against cisplatin-resistant human C13 cells after 72 hrs by crystal violet dye assay; format: functional, cell-based; conditions: C13, 72 h
How it was run: (§1)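 2008 ovarian carcinoma cells or the cisplatin-resistant C13* subline, grown in RPMI 1640 with 10% heat-inactivated FBS and gentamycin, 5% CO2, 37 °C, mycoplasma-negative. Seeded 4 × 10^4 cells/well, exposed 24 h later to compound for 3 days. Crystal violet stain solubilized in acidic isopropanol, absorbance read at 540 nm versus untreated controls. IC50 taken from dose–response curves. Mean of three experiments run in duplicate.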

[2] = system: 2008; assay: Cytotoxicity against cisplatin-sensitive human 2008 cells after 72 hrs by crystal violet dye assay; format: functional, cell-based; conditions: Homo sapiens, 2008, 72 h; how it was run: as §1
[3] = Cytotoxicity against african green monkey Vero cells assessed as inhibition of growth at 750 uM after 72 hrs by crystal violet dye assay; format: cell-based; conditions: chlorocebus sabaeus, read-out: Activity
How it was run: (§2)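 Vero cells (African green monkey kidney) grown in MEM with 10% heat-inactivated fetal calf serum, penicillin G and streptomycin, 5% CO2, 37 °C. Seeded 4 × 10^4 cells/well, exposed 24 h later to compound for 3 days. Methanol-fixed, crystal violet-stained, dye solubilized in acidic isopropanol, absorbance read at 540 nm. Cytotoxicity is calculated against untreated controls. Mean of three experiments run in duplicate.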

[4] = system: 2008; assay: Resistant factor, ratio of IC50 for cisplatin-resistant human C13 cells to IC50 for cisplatin-sensitive human 2008 cells; format: functional
How it was run: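 RF^I is the IC50 in C13* cells divided by the IC50 in parental 2008 cells. Both IC50s come from a 3-day crystal violet dose–response assay, read at 540 nm.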

[5] = system: Vero; assay: Resistance factor, ratio of IC50 for african green monkey Vero cells to IC50 for cisplatin-resistant human C13 cells
How it was run: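 RF^II is the IC50 in Vero cells divided by the IC50 in C13* cells. Each IC50 comes from a 3-day crystal violet dose–response assay, read at 540 nm.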

[6] = system: Vero; assay: Cytotoxicity against african green monkey Vero cells after 72 hrs by crystal violet dye assay; format: cell-based; conditions: Chlorocebus sabaeus; how it was run: as §2
[7] = Cytotoxicity against african green monkey Vero cells assessed as cell survival at 750 uM after 72 hrs by crystal violet dye assay; format: cell-based; conditions: chlorocebus sabaeus, read-out: Activity; how it was run: as §2
[8] = Cytotoxicity against cisplatin-resistant human C13 cells at 750 uM after 72 hrs by crystal violet dye assay; format: functional; how it was run: as §1
[9] = system: 2008; assay: Cytotoxicity against cisplatin-sensitive human 2008 cells at 750 uM after 72 hrs by crystal violet dye assay; format: functional; how it was run: as §1
[10] = system: Vero; assay: Cytotoxicity against african green monkey Vero cells at 5 uM after 72 hrs by crystal violet dye assay; format: cell-based; conditions: chlorocebus sabaeus; how it was run: as §2
[11] = system: 2008; assay: Cytotoxicity against cisplatin-sensitive human 2008 cells at 10 uM after 72 hrs by crystal violet dye assay; format: functional; how it was run: as §1
[12] = system: Vero; assay: Cytotoxicity against african green monkey Vero cells at 10 uM after 72 hrs by crystal violet dye assay; format: cell-based; conditions: chlorocebus sabaeus; how it was run: as §2
[13] = Cytotoxicity against cisplatin-resistant human C13 cells at 10 uM after 72 hrs by crystal violet dye assay; format: functional; how it was run: as §1

Compound	IC50 [1]	IC50 [2]	inhibition at 72 h, 750 µM [3]	Ratio IC50 [4]	Ratio IC50 [5]	IC50 [6]	viability at 72 h, 750 µM [7]	Activity [8]	Activity [9]	Activity [10]	Activity [11]	Activity [12]	Activity [13]
COc1cc(/C=C/C(=O)CC(=O)/C=C/c2ccc(O[C@@H]3O[C@H](CO)[C@@H](O)[C@H](O)[C@H]3O)c(OC)c2)ccc1O[C@@H]1O[C@H](CO)[C@@H](O)[C@H](O)[C@H]1O	840 µM	220 µM	20%	3.8									
O=C(/C=C/c1ccc(O[C@@H]2O[C@H](CO)[C@@H](O)[C@H](O)[C@H]2O)cc1)CC(=O)/C=C/c1ccc(O[C@@H]2O[C@H](CO)[C@@H](O)[C@H](O)[C@H]2O)cc1	83 µM	22 µM		3.8	3.97	330 µM							
O=C(/C=C/c1ccc(O[C@@H]2O[C@H](CO)[C@@H](O)[C@H](O)[C@H]2O)c(O)c1)CC(=O)/C=C/c1ccc(O[C@@H]2O[C@H](CO)[C@@H](O)[C@H](O)[C@H]2O)c(O)c1		480 µM		>2			80%	15%	70%				
COc1cc(/C=C/C(=O)CC(=O)/C=C/c2ccc(O)c(OC)c2)ccc1O [CURCUMIN]	17 µM	5 µM		3.4	1.3	22 µM				10%	90%	25%	45%
